Laboratory results published in ChEMBL document CHEMBL3992561, “Synthesis of 1,3,5-trisubstituted pyrazolines as potential antimalarial and antimicrobial agents” (Bioorg Med Chem, 2017).
≈ marks a conversion by molar mass, not a printed value.

Key:
[1] = system: Staphylococcus aureus; test: Antibacterial activity against Staphylococcus aureus MTCC 3160 after 24 hrs by broth microdilution method; type: functional; conditions: MTCC 3160, 24 h
Procedure, shortened: (§1)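 Broth microdilution per NCCLS in Mueller-Hinton broth, inoculum 5 x 10^5 CFU/ml. Compounds dissolved in DMSO, twofold serial dilutions made in sterile distilled water. Incubated at 35°C for 24 h. MIC (µg/ml) taken as the lowest concentration with no visible turbidity by unaided eye. Ciprofloxacin as positive control. Three replicates, mean ± SD.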

[2] = system: Plasmodium falciparum; test: Antimalarial activity against chloroquine-resistant Plasmodium falciparum RKL-9 schizont infected in RBC measured after 24 to 30 hrs hrs by giemsa staining based light microscopic method; type: functional
Procedure, shortened: (§2)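 Asynchronous cultures synchronised to rings with 5% aqueous sorbitol, other stages removed by centrifugation; parasitemia about 1% in fresh washed RBCs. Compounds dissolved in DMSO, diluted in RPMI-1640, tested at several concentrations in triplicate; drug-free wells as control. Incubation 37°C in CO2 for 24-30 h until schizont maturation; methanol-fixed Giemsa smears counted under oil immersion; % inhibition, IC50 by probit; n=2.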

[3] = system: HepG2; test: Cytotoxicity against human HepG2 cells assessed as reduction in cell viability after 7 days by MTT assay; type: cell-based; conditions: HepG2, 168 h
Procedure, shortened: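 HepG2 cells maintained in RPMI 1640 with 10% FCS. Seeded at 5 x 10^2 cells per well and pre-incubated 1 h at 37°C, 5% CO2. Serial dilutions from DMSO stocks added, with medium and DMSO solvent controls. Cells incubated seven days, then MTT (5 mg/ml) added for 4 h. Formazan dissolved in ethanol, A570 read. IC50 by non-linear regression of % growth against log concentration.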

[4] = system: Escherichia coli; test: Antibacterial activity against Escherichia coli MTCC 51 after 24 hrs by broth microdilution method; type: functional; conditions: MTCC 51, 24 h; procedure, shortened: as §1
[5] = system: Bacillus subtilis; test: Antibacterial activity against Bacillus subtilis MTCC 121 after 24 hrs by broth microdilution method; type: functional; conditions: MTCC 121, 24 h; procedure, shortened: as §1
[6] = Inhibition of beta-hematin formation assessed as reduction in acetate buffer-initiated hemozoin formation after 18 hrs by spectrophotometric method relative to control; set-up: concentration or dose not given beside the values; conditions: concentration not given here
Procedure, shortened: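 Colorimetric β-hematin assay after Ncokazi and Egan. Haemin chloride in DMSO, with compounds at 0.12–5 molar equivalents to haemin and DMSO as control. Reaction started with acetate buffer pH 5.0 and run 18 h at 37°C. Pellet then washed with DMSO to remove unreacted haematin. % inhibition computed from test versus control absorbance. Duplicate determinations.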

[7] = Selectivity index, ratio of IC50 for human HepG2 cells to IC50 for chloroquine-resistant Plasmodium falciparum RKL-9 schizont infected in RBC; type: toxicity; conditions: read-out: Ratio IC50
Procedure, shortened: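 HepG2 in RPMI 1640 with 10% FCS, 5 x 10^2 cells/well, serial dilutions (DMSO stocks) added after 1 h; 7 days at 37°C, 5% CO2; MTT 4 h, formazan in ethanol, absorbance 570 nm; IC50 by non-linear regression, one experiment in duplicate. Index = HepG2 IC50 / RKL-9 antiplasmodial IC50.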

[8] = system: Pseudomonas aeruginosa; test: Antibacterial activity against Pseudomonas aeruginosa MTCC 741 after 24 hrs by broth microdilution method; type: functional; conditions: MTCC 741, 24 h; procedure, shortened: as §1
[9] = system: Plasmodium falciparum; test: Antimalarial activity against chloroquine-sensitive Plasmodium falciparum MRC-2 schizont infected in RBC measured after 24 to 30 hrs hrs by giemsa staining based light microscopic method; type: functional; procedure, shortened: as §2
[10] = system: Candida albicans; test: Antifungal activity against Candida albicans MTCC 227 after 48 hrs by broth microdilution method; type: functional; conditions: MTCC 227, 48 h
Procedure, shortened: (§3)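 Fungi grown in Sabouraud liquid medium, inoculum 0.5–2.5 x 10^3 CFU/ml. Broth microdilution per NCCLS using twofold serial dilutions in sterile water from DMSO solutions. Incubated at 35°C for 48 h. MIC (µg/ml) was the lowest concentration with no visible growth by eye. Fluconazole as positive control. Mean ± SD of three replicates.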

[11] = system: Aspergillus niger; test: Antifungal activity against Aspergillus niger MTCC 8189 after 48 hrs by broth microdilution method; type: functional; conditions: MTCC 8189, 48 h; procedure, shortened: as §3

SMILES	MIC [1]	IC50 [2]	IC50 [3]	MIC [4]	MIC [5]	inhibition [6]	selectivity ratio [7]	MIC [8]	IC50 [9]	MIC [10]	MIC [11]
COc1ccc(OC)c(C2CC(c3ccc(O)cc3)=NN2C(=O)c2cccnc2)c1 (configuration not stated)	25 µg/mL (≈ 62 µM)	330 nM	56800 nM	25 µg/mL (≈ 62 µM)	25 µg/mL (≈ 62 µM)	71%	172	12.5 µg/mL (≈ 31 µM)	40 nM	75 µg/mL (≈ 186 µM)	12.5 µg/mL (≈ 31 µM)
O=C(c1cccnc1)N1N=C(c2ccc(O)cc2)CC1c1ccc([N+](=O)[O-])cc1 (configuration not stated)	6.5 µg/mL (≈ 16.7 µM)	2440 nM	18600 nM	6.5 µg/mL (≈ 16.7 µM)	12.5 µg/mL (≈ 32.2 µM)	< 5%	7.63	25 µg/mL (≈ 64.4 µM)	1570 nM	12.5 µg/mL (≈ 32.2 µM)	25 µg/mL (≈ 64.4 µM)
CC(C)c1ccc(C2CC(c3ccc(O)cc3)=NN2C(=O)c2cccnc2)cc1 (configuration not stated)	12.5 µg/mL (≈ 32.4 µM)	465 nM	38700 nM	3.25 µg/mL (≈ 8.43 µM)	50 µg/mL (≈ 130 µM)	48%	83.3	12.5 µg/mL (≈ 32.4 µM)	34 nM	12.5 µg/mL (≈ 32.4 µM)	25 µg/mL (≈ 64.9 µM)
O=C(c1cccnc1)N1N=C(c2ccc(O)cc2)CC1c1ccc(Br)cc1 (configuration not stated)	6.5 µg/mL (≈ 15.4 µM)	970 nM	58700 nM	25 µg/mL (≈ 59.2 µM)	12.5 µg/mL (≈ 29.6 µM)	76%	60.5	12.5 µg/mL (≈ 29.6 µM)	141 nM	50 µg/mL (≈ 118 µM)	25 µg/mL (≈ 59.2 µM)
O=C(c1cccnc1)N1N=C(c2ccc(O)cc2)CC1c1ccc(OCc2ccccc2)cc1 (configuration not stated)	50 µg/mL (≈ 111 µM)	2550 nM	11400 nM	25 µg/mL (≈ 55.6 µM)	50 µg/mL (≈ 111 µM)	< 5%	4.48	12.5 µg/mL (≈ 27.8 µM)	214 nM	3.25 µg/mL (≈ 7.23 µM)	12.5 µg/mL (≈ 27.8 µM)
CC(C)c1ccccc1C1CC(c2ccc(O)cc2)=NN1C(=O)c1cccnc1 (configuration not stated)	25 µg/mL (≈ 64.9 µM)	1650 nM	49700 nM	3.25 µg/mL (≈ 8.43 µM)	12.5 µg/mL (≈ 32.4 µM)	57%	30.1	12.5 µg/mL (≈ 32.4 µM)	110 nM	50 µg/mL (≈ 130 µM)	25 µg/mL (≈ 64.9 µM)
Cc1cc(C)c(C2CC(c3ccc(O)cc3)=NN2C(=O)c2cccnc2)c(C)c1 (configuration not stated)	12.5 µg/mL (≈ 32.4 µM)	544 nM	54500 nM	6.5 µg/mL (≈ 16.9 µM)	12.5 µg/mL (≈ 32.4 µM)	67%	100	6.5 µg/mL (≈ 16.9 µM)	94 nM	50 µg/mL (≈ 130 µM)	25 µg/mL (≈ 64.9 µM)
CCN(CC)CCCC(C)Nc1ccnc2cc(Cl)ccc12 (configuration not stated)	–	–	–	–	–	87%	–	–	–	–	–
O=C(c1cccnc1)N1N=C(c2ccc(O)cc2)CC1c1ccc(F)cc1 (configuration not stated)	12.5 µg/mL (≈ 34.6 µM)	2900 nM	52400 nM	6.5 µg/mL (≈ 18 µM)	3.25 µg/mL (≈ 8.99 µM)	< 5%	18.1	12.5 µg/mL (≈ 34.6 µM)	2500 nM	12.5 µg/mL (≈ 34.6 µM)	25 µg/mL (≈ 69.2 µM)
OC(Cn1cncn1)(Cn1cncn1)c1ccc(F)cc1F [FLUCONAZOLE]	–	–	–	–	–	–	–	–	–	12.5 µg/mL (≈ 40.8 µM)	25 µg/mL (≈ 81.6 µM)
COc1ccc(C2CC(c3ccc(O)cc3)=NN2C(=O)c2cccnc2)cc1C (configuration not stated)	25 µg/mL (≈ 64.5 µM)	779 nM	44800 nM	12.5 µg/mL (≈ 32.3 µM)	25 µg/mL (≈ 64.5 µM)	66%	57.5	6.5 µg/mL (≈ 16.8 µM)	63 nM	50 µg/mL (≈ 129 µM)	25 µg/mL (≈ 64.5 µM)
CCc1ccccc1C1CC(c2ccc(O)cc2)=NN1C(=O)c1cccnc1 (configuration not stated)	50 µg/mL (≈ 135 µM)	471 nM	35400 nM	12.5 µg/mL (≈ 33.7 µM)	50 µg/mL (≈ 135 µM)	53%	75.1	25 µg/mL (≈ 67.3 µM)	81 nM	100 µg/mL (≈ 269 µM)	50 µg/mL (≈ 135 µM)
O=C(O)c1cn(C2CC2)c2cc(N3CCNCC3)c(F)cc2c1=O [CIPROFLOXACIN]	–	401 nM	27000 nM	12.5 µg/mL (≈ 37.7 µM)	25 µg/mL (≈ 75.4 µM)	–	–	–	–	–	–
COc1ccc(C2CC(c3ccc(O)cc3)=NN2C(=O)c2cccnc2)cc1OC (configuration not stated)	50 µg/mL (≈ 124 µM)	251 nM	53600 nM	50 µg/mL (≈ 124 µM)	50 µg/mL (≈ 124 µM)	89%	213	25 µg/mL (≈ 62 µM)	30 nM	75 µg/mL (≈ 186 µM)	6.5 µg/mL (≈ 16.1 µM)
CC(C)Oc1ccc(C2CC(c3ccc(O)cc3)=NN2C(=O)c2cccnc2)cc1 (configuration not stated)	50 µg/mL (≈ 125 µM)	337 nM	45400 nM	6.5 µg/mL (≈ 16.2 µM)	75 µg/mL (≈ 187 µM)	78%	139	50 µg/mL (≈ 125 µM)	38 nM	6.5 µg/mL (≈ 16.2 µM)	12.5 µg/mL (≈ 31.1 µM)
COc1ccc(C2CC(c3ccc(O)cc3)=NN2C(=O)c2cccnc2)cc1 (configuration not stated)	50 µg/mL (≈ 134 µM)	556 nM	42400 nM	25 µg/mL (≈ 67 µM)	75 µg/mL (≈ 201 µM)	54%	76.3	25 µg/mL (≈ 67 µM)	59 nM	50 µg/mL (≈ 134 µM)	12.5 µg/mL (≈ 33.5 µM)
CCCc1ccc(C2CC(c3ccc(O)cc3)=NN2C(=O)c2cccnc2)cc1 (configuration not stated)	12.5 µg/mL (≈ 32.4 µM)	192 nM	41600 nM	12.5 µg/mL (≈ 32.4 µM)	50 µg/mL (≈ 130 µM)	81%	216	12.5 µg/mL (≈ 32.4 µM)	22 nM	25 µg/mL (≈ 64.9 µM)	25 µg/mL (≈ 64.9 µM)
O=C(c1cccnc1)N1N=C(c2ccc(O)cc2)CC1c1ccccc1Cl (configuration not stated)	75 µg/mL (≈ 199 µM)	2330 nM	47700 nM	50 µg/mL (≈ 132 µM)	12.5 µg/mL (≈ 33.1 µM)	31%	20.5	3.25 µg/mL (≈ 8.6 µM)	240 nM	6.5 µg/mL (≈ 17.2 µM)	3.25 µg/mL (≈ 8.6 µM)
